Data as given in BindingDB's records for doi:10.1021/jm00107a020 (Pfizer, 1991).

Target: Aldo-keto reductase family 1 member B1 (Homo sapiens, UniProt P15121)
Assay: In vitro inhibition of human placental aldose reductase.
Procedure, shortened: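 Human placental aldose reductase, partly purified (placentae homogenized in 0.1 M K phosphate pH 7.0 with 5 mM 2-mercaptoethanol, spun 33000g, peak fractions pooled). Assay in 50 mM K phosphate pH 7.1 with 0.4 M ammonium sulfate, 0.067 mM NADPH, 1.0 mM DL-glyceraldehyde; enzyme set to 4 milliunits; NADPH oxidation at 340 nm, 25 °C, 10 min. IC50 by log linear regression.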

IC50 [nM] | Structure (SMILES)
2300 | CCOC(=O)C1CN(Cc2ccccc2Cl)C(=O)C1=O (configuration not stated)
2300 | CCOC(=O)C1CN(Cc2cccc3ccccc23)C(=O)C1=O (configuration not stated)
